Results reported in ChEMBL document CHEMBL1177891, “Synthesis and bioassay of pyrrolyl oxazolines and thiazolines” (2010).
Values after ≈ are worked out from the molar mass of the structure shown.

Tests used:
Type in all cases: functional
Aspergillus niger [1] = experiment: Antifungal activity against Aspergillus niger at 200 ug/disk after 48 hrs by disk diffusion method; conditions: read-out: IZ
How it was run: (§1)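 Fungi from NCIM on nutrient agar plates, pre-inoculated. 6 mm paper discs carrying 100 or 200 μg compound in DMSO applied. Plates incubated at 37 °C and inhibition zone diameter measured at 48 h. Ketoconazole control.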

Staphylococcus aureus [2] = experiment: Antibacterial activity against Staphylococcus aureus after 24 hrs by microdilution susceptibility assay
How it was run: (§2)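 Bacterial strains from NCIM. Broth microdilution: stocks at 800 μg/ml in DMSO, two-fold dilutions 400, 200, 100 ... 6.25 μg/ml, wells inoculated with bacterial suspension, 36 °C for 24 h. MIC = lowest concentration with no turbidity (no visible growth). Chloramphenicol as reference.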

Aspergillus niger [3] = experiment: Antifungal activity against Aspergillus niger after 48 hrs by microdilution susceptibility assay
How it was run: (§3)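 Fungal strains from NCIM. Microdilution: stocks at 800 μg/ml in DMSO, two-fold dilutions 400 down to 6.25 μg/ml, wells inoculated with fungal suspension, incubated 36 °C for 48 h. MIC read as lowest concentration without turbidity. Ketoconazole reference.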

Proteus vulgaris [4] = experiment: Antibacterial activity against Proteus vulgaris after 24 hrs by microdilution susceptibility assay; how it was run: as §2
Fusarium solani [5] = experiment: Antifungal activity against Fusarium solani at 100 ug/disk after 48 hrs by disk diffusion method; conditions: read-out: IZ; how it was run: as §1
Staphylococcus aureus [6] = experiment: Antibacterial activity against Staphylococcus aureus at 100 ug/disk after 24 hrs by disk diffusion method; conditions: read-out: IZ
How it was run: (§4)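 Agar disc diffusion on nutrient agar with NCIM bacteria. 6 mm sterile paper discs moistened with compound in DMSO (100 or 200 μg/disc) placed on pre-inoculated plates. Incubated at 37 °C; growth-inhibition zone diameter measured after 24 h. Chloramphenicol control.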

Fusarium solani [7] = experiment: Antifungal activity against Fusarium solani at 200 ug/disk after 48 hrs by disk diffusion method; conditions: read-out: IZ; how it was run: as §1
Bacillus subtilis [8] = experiment: Antibacterial activity against Bacillus subtilis at 100 ug/disk after 24 hrs by disk diffusion method; conditions: read-out: IZ; how it was run: as §4
Curvularia lunata [9] = experiment: Antifungal activity against Curvularia lunata at 100 ug/disk after 48 hrs by disk diffusion method; conditions: read-out: IZ; how it was run: as §1
Curvularia lunata [10] = experiment: Antifungal activity against Curvularia lunata after 48 hrs by microdilution susceptibility assay; how it was run: as §3
Klebsiella pneumoniae [11] = experiment: Antibacterial activity against Klebsiella pneumoniae at 100 ug/disk after 24 hrs by disk diffusion method; conditions: read-out: IZ; how it was run: as §4
Klebsiella pneumoniae [12] = experiment: Antibacterial activity against Klebsiella pneumoniae at 200 ug/disk after 24 hrs by disk diffusion method; conditions: read-out: IZ; how it was run: as §4
[13] = Antioxidant activity assessed as inhibition of nitric oxide production at 100 uM
How it was run: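 Sodium nitroprusside ([…]) in phosphate buffer pH 7.4 incubated with 100 μM compound (dioxane/methanol) at 25 °C for 120 min; solvent-only control. Aliquots mixed 1:1 with Griess reagent (1% sulfanilamide, 0.1% N-naphthylethylenediamine, 2% phosphoric acid). Absorbance at 546 nm, triplicate.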

Klebsiella pneumoniae [14] = experiment: Antibacterial activity against Klebsiella pneumoniae after 24 hrs by microdilution susceptibility assay; how it was run: as §2
Bacillus subtilis [15] = experiment: Antibacterial activity against Bacillus subtilis at 200 ug/disk after 24 hrs by disk diffusion method; conditions: read-out: IZ; how it was run: as §4
Aspergillus niger [16] = experiment: Antifungal activity against Aspergillus niger at 100 ug/disk after 48 hrs by disk diffusion method; conditions: read-out: IZ; how it was run: as §1
Staphylococcus aureus [17] = experiment: Antibacterial activity against Staphylococcus aureus at 200 ug/disk after 24 hrs by disk diffusion method; conditions: read-out: IZ; how it was run: as §4
Curvularia lunata [18] = experiment: Antifungal activity against […] lunata at 200 ug/disk after 48 hrs by disk diffusion method; conditions: read-out: IZ; how it was run: as §1
Proteus vulgaris [19] = experiment: Antibacterial activity against Proteus vulgaris at 200 ug/disk after 24 hrs by disk diffusion method; conditions: read-out: IZ; how it was run: as §4
Proteus vulgaris [20] = experiment: Antibacterial activity against Proteus vulgaris at 100 ug/disk after 24 hrs by disk diffusion method; conditions: read-out: IZ; how it was run: as §4
Fusarium solani [21] = experiment: Antifungal activity against Fusarium solani after 48 hrs by microdilution susceptibility assay; how it was run: as §3
Bacillus subtilis [22] = experiment: Antibacterial activity against Bacillus subtilis after 24 hrs by microdilution susceptibility assay; how it was run: as §2
[23] = tested on: Radical scavenging activity; experiment: Antioxidant activity assessed as DPPH radical scavenging activity at 100 uM
How it was run: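 Compound (100 μM) added to 100 μM DPPH in dioxane/ethanol. Kept at ambient temperature 20 min, then absorbance read at 517 nm. Percent DPPH scavenging taken from difference between test and control.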

[24] = Antioxidant activity assessed as increase in reducing power at 100 uM
How it was run: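 Oyaizu method. Compound at 100 μM in methanol mixed with 0.2 M phosphate buffer pH 6.6 and 1% potassium ferricyanide, 50 °C for 20 min. 10% TCA added, then centrifuged 3000 rpm for 10 min. Upper layer mixed with water and 0.1% FeCl3; absorbance read at 700 nm.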

MIC (Staphylococcus aureus [2]) | MIC (Aspergillus niger [3]) | MIC (Proteus vulgaris [4]) | MIC (Curvularia lunata [10]) | MIC (Klebsiella pneumoniae [14]) | SMILES | zone of inhibition at 200 µg/disc (Aspergillus niger [1]) | zone of inhibition at 100 µg/disc (Fusarium solani [5]) | zone of inhibition at 100 µg/disc (Staphylococcus aureus [6]) | zone of inhibition at 200 µg/disc (Fusarium solani [7]) | zone of inhibition at 100 µg/disc (Bacillus subtilis [8]) | zone of inhibition at 100 µg/disc (Curvularia lunata [9]) | zone of inhibition at 100 µg/disc (Klebsiella pneumoniae [11]) | zone of inhibition at 200 µg/disc (Klebsiella pneumoniae [12]) | inhibition [13] | zone of inhibition at 200 µg/disc (Bacillus subtilis [15]) | zone of inhibition at 100 µg/disc (Aspergillus niger [16]) | zone of inhibition at 200 µg/disc (Staphylococcus aureus [17]) | zone of inhibition at 200 µg/disc (Curvularia lunata [18]) | zone of inhibition at 200 µg/disc (Proteus vulgaris [19]) | zone of inhibition at 100 µg/disc (Proteus vulgaris [20]) | other results
25 µg/mL (≈ 61.7 µM) | 25 µg/mL (≈ 61.7 µM) | 50 µg/mL (≈ 123 µM) | 12.5 µg/mL (≈ 30.9 µM) | 50 µg/mL (≈ 123 µM) | O=S(=O)(CC1=NCCS1)c1c[nH]cc1S(=O)(=O)c1ccc(Cl)cc1 | 38 mm | 35 mm | 32 mm | 38 mm | 33 mm | 36 mm | 27 mm | 29 mm | 41.4% | 35 mm | 34 mm | 34 mm | 41 mm | 30 mm | 29 mm | MIC (Fusarium solani [21]): 50 µg/mL (≈ 123 µM); MIC (Bacillus subtilis [22]): 12.5 µg/mL (≈ 30.9 µM); inhibition [23]: 40.5%; inhibition [24]: 40.4%
100 µg/mL (≈ 270 µM) | 100 µg/mL (≈ 270 µM) | 100 µg/mL (≈ 270 µM) | 100 µg/mL (≈ 270 µM) | 100 µg/mL (≈ 270 µM) | O=S(=O)(CC1=NCCS1)c1c[nH]cc1S(=O)(=O)c1ccccc1 | 33 mm | 34 mm | 29 mm | 37 mm | 30 mm | 32 mm | 23 mm | 25 mm | 34.6% | 32 mm | 30 mm | 30 mm | 35 mm | 28 mm | 24 mm | MIC (Fusarium solani [21]): 100 µg/mL (≈ 270 µM); MIC (Bacillus subtilis [22]): 50 µg/mL (≈ 135 µM); inhibition [23]: 33.8%; inhibition [24]: 32.4%
